# Measured values: ChEMBL document CHEMBL4190281, “Azacyclo-indoles and Phenolics from the Flowers of Juglans regia” (J Nat Prod, 2017)
# Legend:
# [1] = test system: HepG2; test: Growth inhibition of human HepG2 cells after 96 hrs by MTT assay; assay type: functional, cell-based; conditions: HepG2, 96 h
# [2] = test system: NCI-H1650; test: Growth inhibition of human NCI-H1650 cells after 96 hrs by MTT assay; assay type: functional, cell-based; conditions: NCI-H1650, 96 h
# How it was run: (§1)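 Cancer cell lines exposed continuously to each sample for 96 h; growth read by MTT assay. IC50, the concentration inhibiting cell growth by 50%, taken as the mean of three replicates. Taxol and NK109 served as positive controls.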
# [3] = test system: HCT-116; test: Growth inhibition of human HCT116 cells after 96 hrs by MTT assay; assay type: functional, cell-based; conditions: HCT-116, 96 h; how it was run: as §1
# [4] = test system: A2780; test: Growth inhibition of human A2780 cells after 96 hrs by MTT assay; assay type: functional, cell-based; conditions: A2780, 96 h; how it was run: as §1
# [5] = test system: BGC-823; test: Growth inhibition of human BGC823 cells after 96 hrs by MTT assay; assay type: functional, cell-based; conditions: BGC-823, 96 h; how it was run: as §1
# [6] = Cytotoxicity against rat IEC-6 cells assessed as survival rate at 10 uM after 48 hrs by MTT assay relative to control; assay type: cell-based; conditions: read-out: Survival
# How it was run: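 MTT read-out of viability in normal IEC-6 intestinal cells co-incubated with compound at 10 μM; readings at 0, 24 and 48 h of coculture (n = 5); survival expressed against a blank control group.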
IC50 [1] [µM],IC50 [2] [µM],IC50 [3] [µM],IC50 [4] [µM],IC50 [5] [µM],SMILES,"viability at 48 h, 10 µM [6] [%]"
> 10,> 10,> 10,> 10,> 10,Nc1ncnc2c1ncn2[C@H]1CCC(=O)c2c(O)ccc(O)c21,
> 10,> 10,> 10,> 10,> 10,O=C1CC[C@H]2c3c([nH]c4ccccc34)CCN12,
> 10,> 10,> 10,> 10,> 10,Nc1ncnc2c1ncn2[C@@H]1CCC(=O)c2c(O)ccc(O)c21,
> 10,> 10,> 10,> 10,> 10,NC(=O)[C@@H]1CCC(=O)c2cccc(O)c2N1,
> 10,> 10,> 10,> 10,> 10,O=C1CC[C@@H](c2c[nH]c3ccccc23)c2c(O)ccc(O)c21,
> 10,> 10,> 10,> 10,> 10,O=C1CC[C@H](c2c[nH]c3ccccc23)c2c(O)ccc(O)c21,
> 10,> 10,> 10,> 10,> 10,CCOCc1ccc(C=O)n1CCc1ccc(O)cc1,
> 10,> 10,> 10,> 10,> 10,Nc1ncnc2c1ncn2[C@@H]1CCC(=O)c2cccc(O)c21,
> 10,> 10,> 10,> 10,> 10,Nc1ncnc2c1ncn2[C@H]1CCC(=O)c2cccc(O)c21,
> 10,> 10,> 10,> 10,> 10,O=C1CC[C@@H]2c3c([nH]c4ccccc34)CCN12,
> 10,> 10,> 10,> 10,> 10,NC(=O)[C@H]1CCC(=O)c2cccc(O)c2N1,
> 10,> 10,> 10,> 10,> 10,Nc1ncnc2c1ncn2C1CCC(=O)c2cccc(O)c21 (racemic),
> 10,> 10,> 10,> 10,> 10,Nc1ncnc2c1ncn2C1CCC(=O)c2c(O)ccc(O)c21 (racemic),
> 10,> 10,> 10,> 10,> 10,O=C1CCC2c3c([nH]c4ccccc34)CCN12 (racemic),
> 10,> 10,> 10,> 10,> 10,NC(=O)C1CCC(=O)c2cccc(O)c2N1 (racemic),
> 10,> 10,> 10,> 10,> 10,O=C1CCC(c2c[nH]c3ccccc23)c2c(O)ccc(O)c21 (racemic),
,> 1,0.0002,0.0204,0.0006,CC(=O)O[C@H]1C(=O)[C@@]2(C)[C@H]([C@H](OC(=O)c3ccccc3)[C@]3(O)C[C@H](OC(=O)[C@H](O)[C@@H](NC(=O)c4ccccc4)c4ccccc4)C(C)=C1C3(C)C)[C@]1(OC(C)=O)CO[C@@H]1C[C@@H]2O [PACLITAXEL],

SMILES,IC50 [1] [µM],IC50 [2] [µM],IC50 [3] [µM],IC50 [4] [µM],IC50 [5] [µM],"viability at 48 h, 10 µM [6] [%]"
COc1ccc2c(c[n+](C)c3c4cc5c(cc4ccc23)OCO5)c1O,1.19,1.75,3.94,0.9,1.84,
O=Cc1ccc2n1CCc1c([nH]c3ccccc13)C2,1.87,2.86,2.87,0.96,2.28,79.6
